APJ antag: APJ receptor antagonism; CHO-K1 APJ beta-arrestin complementation, luminescence; P35414; inhibition, % at 20 µM; 330,000 tested, 0.32% active;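 active = inhibition above about 40% at 20 µM, limit read from the data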;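 also: cells challenged with 10 nM apelin-13 agonist together with compound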
EBI2 block: blocks human EBI2 receptor beta-arrestin signaling; 360,000 tested, 0.81% active; P32249; EBI2 beta-arrestin recruitment, luminescence, 7a,25-OHC stimulated; inhibition, % at 5 µM; in the data active = inhibition above about 38%;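 also: enzyme fragment complementation signal reports receptor beta-arrestin coupling in cells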
Target sequence (P32249 whole entry, looked up, the tested form may be a part): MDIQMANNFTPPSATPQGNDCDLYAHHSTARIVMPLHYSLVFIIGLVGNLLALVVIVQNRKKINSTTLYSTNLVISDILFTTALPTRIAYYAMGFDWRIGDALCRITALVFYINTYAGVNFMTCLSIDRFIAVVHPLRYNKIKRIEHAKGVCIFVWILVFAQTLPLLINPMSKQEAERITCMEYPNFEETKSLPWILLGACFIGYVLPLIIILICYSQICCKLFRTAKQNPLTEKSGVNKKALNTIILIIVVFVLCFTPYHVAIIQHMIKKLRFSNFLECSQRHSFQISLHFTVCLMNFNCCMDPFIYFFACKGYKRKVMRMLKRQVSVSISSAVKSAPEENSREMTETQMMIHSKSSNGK
APJ agonist: activates the human apelin receptor APJ | P35414 | CHO-K1 APJ PathHunter beta-arrestin, luminescence; 0% DMSO wells, 100% apelin | activation, % at 20 µM | 330,000 tested, 0.11% active | AID 2520;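 active = activation more than six SD over the plate average, tested at 20 µM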
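Test system: CHO-K1 APJ beta-arrestin complementation cell line | Compound: Single test compound dose, 20 µM final, 1% DMSO | Incubation: Compound 90 min 25 °C, reagent 1 h | Measured by: beta-gal luminescence | Read-out basis: APJ–arrestin association signal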
CCR6 antagonist: antagonists of human CCR6 receptor; 340,000 tested, 0.49% active; CHO-K1 CCR6 PathHunter beta-arrestin, luminescence, CCL20-stimulated; inhibition, % at 20 µM;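 active = compounds whose inhibition of the agonist-driven luminescence signal at 20 µM reaches about 50%, limit read from the data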;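 also: cells stimulated with CCL20 at 14 nM final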
CXCR6 inh: inhibitors of human CXCR6 receptor. CHO-K1 PathHunter CXCR6 beta-arrestin, luminescence. inhibition, % at 20 µM. 360,000 tested, 0.36% active; in the data active = inhibition above about 34%, passing the limit was not always enough;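 also: antagonist mode with CXCL16 agonist at 10 nM final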
APJ ag confirm: APJ receptor agonism confirmation; shares compounds with APJ agonist; CHO-K1 APJ PathHunter beta-arrestin, luminescence; activation, % at 20 µM; 310 tested, 10% active; AID 2764;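 active = activation above 40%, taking the highest of four retests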
Each line names hits and unclear results; the compound was inactive in the other large screens (follow-up assays come after a bar, where shown). An excerpt weighted towards active compounds, which were near 1.5% of everything screened.

O=C(COc1ccc(C(=O)NCCN2CCOCC2)cc1)Nc1cccc(C(F)(F)F)c1	none
Cc1nc(NC(=O)COC(=O)C2CC2C)c(Cl)cc1Cl (configuration not stated)	none
CCOC(=O)C1=C(Cn2cnc3ccccc32)NC(=O)NC1c1cc(C)ccc1C (configuration not stated)	APJ agonist 62 | APJ ag confirm 59
COc1ccc(/C=N/Nc2cc(C)nc3ccc(OC)cc23)c(OC)c1	APJ agonist 61 | APJ ag confirm 64
CC(C)CN(Cc1cc(=O)oc2cc(-c3ccccc3)c(O)cc12)CC(C)C	APJ agonist 19 | APJ ag confirm inactive
CC1CCN(S(=O)(=O)c2ccc3nc(N4CCN(c5ccccc5)CC4)ccc3c2)CC1	APJ agonist 53 (no result: EBI2 block, CXCR6 inh) | APJ ag confirm inactive
CC(C)C[C@@H](C(=O)NC1CCN(Cc2ccccc2)CC1)N1C(=O)N2CCc3c([nH]c4ccccc34)[C@@]2(C)C1=O	APJ agonist 24 | APJ ag confirm inactive
CCn1c(CNc2ccc(F)cc2)nnc1SCC(=O)Nc1ccc(OC)cc1OC	none
CC(=O)Nc1sc(N)nc1-c1ccccc1	none
CN(CC(=O)O)Cc1nc2ccccc2[nH]1	none
CCOC(=O)c1sc2nc(C)nc(NCc3ccc(Cl)cc3)c2c1C	none
O=c1oc2cc(OCc3ccc([N+](=O)[O-])cc3)ccc2c2c1CCCC2	APJ agonist 62 | APJ ag confirm inactive
Cc1ccc(/C=C2\SC(N3CCCCC3)=NC2=O)cc1	EBI2 block 80.7
C[C@@H](NC(=O)c1ncn(Cc2ccccc2)c1C(=O)N[C@H](C)c1ccccc1)c1ccccc1	EBI2 block 48
COc1ccccc1N(C)S(=O)(=O)c1ccc(C(=O)NCCCN2CCCC2=O)cc1	none (no result: APJ antag, APJ agonist, CCR6 antagonist)
Cc1cc(=O)n2c3ccccc3n(C)c2n1	none
COc1ccccc1C(=O)Nc1ccc(OCC(=O)N2CCCCC2C)cc1 (configuration not stated)	none
Cc1ccc(NC(=O)CSc2ccccc2NC(=O)c2cccc(Cl)c2)cc1Cl	APJ agonist 14 | APJ ag confirm inactive
COc1ccc2[nH]c3c(c2c1)CCN1C(=O)N([C@@H](C)C(=O)NC2CCN(Cc4ccccc4)CC2)C(=O)[C@]31C	APJ agonist 18 | APJ ag confirm inactive
COc1ccccc1/C=C/CN1CCC(n2nccc2NC(=O)CCc2ccccc2)CC1	none
Cc1ccc(Nc2nc(NCc3ccco3)c3ccccc3n2)cc1	APJ agonist 14 | APJ ag confirm inactive
OC(c1ccccc1)c1nc(-c2ccc(F)c(Cl)c2)cs1 (configuration not stated)	none (no result: APJ antag, APJ agonist, CCR6 antagonist)
O=C(Oc1c(Cl)cc(Cl)c2cccnc12)c1cccc([N+](=O)[O-])c1	CCR6 antagonist 68.4
CCc1cc(=O)oc2cc(C)cc(OC(C)C(=O)NCc3ccccn3)c12 (configuration not stated)	none
C=C[C@@H]1c2cc(C)ccc2N(S(=O)(=O)c2ccc(C)cc2)[C@H](c2ccc(OC(C)=O)cc2)C1(C#N)C#N	none
COC(=O)c1cc2c(C)nn(-c3ccccc3)c2s1	none
CN(C)/C=C1/C(=O)N(c2ccc([N+](=O)[O-])cc2)N=C1c1ccccc1	none (no result: EBI2 block, CCR6 antagonist, CXCR6 inh)
N#Cc1c2ccc([N+](=O)[O-])cc2[n+]([O-])n1-c1ccccc1	APJ agonist 13 (no result: CCR6 antagonist) | APJ ag confirm inactive
O=C(NCCc1cn2ccccc2n1)c1cc(COc2ccc3ncccc3c2)on1	APJ agonist 31 | APJ ag confirm inactive
Cc1cc(C)n(-c2ccc(S(=O)(=O)N3CCOCC3)cc2[N+](=O)[O-])n1	none
c1ccc(-c2nc(N3CCCCCC3)nc(-n3ccnc3)n2)cc1	APJ agonist 26 | APJ ag confirm inactive
COc1ccc(/C=N\NC(=O)c2cc(O)c(O)c(O)c2)cc1COc1ccc(C(=O)OCC(C)C)cc1	CCR6 antagonist 55
CC1CCC(N(CCCN)Cc2ccco2)CC1C (configuration not stated)	none
OCCn1c(Cl)nc2ccccc21	none
O=C(c1cnn2c(C(F)(F)F)cc(-c3cccs3)nc12)N1CCN(Cc2ccccc2)CC1	APJ agonist 30 | APJ ag confirm inactive
COC(=O)c1cc(NC(=O)COC(=O)C2COc3ccccc3O2)cc(C(=O)OC)c1 (configuration not stated)	none
CC(=O)c1cn(S(=O)(=O)c2ccccc2)c2ccccc12	none
O=S(=O)(c1ccc2nc(N3CCN(c4ccc(F)cc4)CC3)ccc2c1)N1CCCCC1	none
O=[N+]([O-])c1nccn1CCCCCCN1CCOCC1	none (no result: APJ antag, APJ agonist, CCR6 antagonist)
C=CCC(C(=O)OC)(C(=O)OC)c1ccc([N+](=O)[O-])cc1[N+](=O)[O-]	APJ agonist 14 | APJ ag confirm inactive
O=C(O)C1(Nc2ccccc2Cl)CCCC1	none (no result: APJ antag, APJ agonist)
Cc1ccc(/C=N/NC(=O)CN2CCN(Cc3ccccc3Cl)CC2)o1	none
Cc1ccc(Nc2c(-c3ccccn3)nc3cc(C)ccn23)cc1	CCR6 antagonist 56.5, CXCR6 inh 40.1
COC(=O)[C@@]12C[C@@H](CC(=O)N3CCCC3)C(=O)N(Cc3cccc4ccccc34)C1=CCC(C)(C)C2	none (no result: APJ antag, APJ agonist, CCR6 antagonist, CXCR6 inh)
CSc1cccc(NC(=S)NC(=O)CCc2ccccc2)c1	APJ agonist 43 | APJ ag confirm 51
COc1ccc([N+](=O)[O-])cc1NC(=O)C(C)N(C)Cc1ccc(Br)cc1 (configuration not stated)	none
COc1ccc(C(=O)O/N=C/c2c(C(F)(F)F)nn(C)c2SCc2ccccc2Cl)cc1	EBI2 block 50
N=c1n(CC(=O)c2cccs2)c2ccccc2n1Cc1ccccc1	APJ agonist 28 | APJ ag confirm inactive
Cc1nc(N2CCN(S(=O)(=O)c3ccccc3C#N)CC2)c2c(-c3ccccc3)csc2n1	none
CC(=O)Oc1ccc(N2C(=O)c3cccc4c([N+](=O)[O-])ccc(c34)C2=O)cc1	CCR6 antagonist 65
Cc1cc(C)cc(N2C(=O)C=CC2=O)c1	CXCR6 inh 95 (no result: APJ antag, APJ agonist, CCR6 antagonist)
Cc1ncc(CO)c2c1Oc1nc(-c3ccccc3)nc(SCC(=O)N(C)c3ccccc3)c1C2	APJ agonist 28 (no result: EBI2 block, CCR6 antagonist, CXCR6 inh) | APJ ag confirm inactive
CS(=O)c1nc(-c2ccc(Br)cc2)cc(-c2ccccc2)c1C#N (configuration not stated)	EBI2 block 64, APJ agonist 36 | APJ ag confirm inactive
CCOc1cc([N+](=O)[O-])cc2c1C(=O)Nc1ccccc1O2	APJ agonist 14 | APJ ag confirm inactive
CCOc1ccc2nc3cc(NCc4ccc(OC)cc4)ccc3c(N)c2c1	APJ agonist 30 | APJ ag confirm inactive
COc1ccc(C(=O)N2CCNC(=O)C2)cc1S(=O)(=O)Nc1ccc(Br)cc1	none
